Measured values taken from ChEMBL document CHEMBL4038305, “Benzoxaborole Antimalarial Agents. Part 5. Lead Optimization of Novel Amide Pyrazinyloxy Benzoxaboroles and Identification of a Preclinical Candidate” (J Med Chem, 2017).

Tests used:
Plasmodium berghei [1] = assay: Antimalarial activity against Plasmodium berghei infected in Swiss Webster mouse assessed as mouse survival rate at 200 mg/kg administered once daily via oral gavage for 4 consecutive days beginning 1 hr after infection measured on day 4 post infection relative to control; type: functional
Method in brief: (§1)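 P. berghei-infected erythrocytes taken from a previously infected mouse were injected intraperitoneally. Oral dosing, once daily for 4 consecutive days, began 1 h after infection, in polyethylene glycol 300/propylene glycol/water (55/25/20 by weight). Chloroquine at 30 mg/kg was the positive control, with a vehicle-only group. Percent survival was recorded daily from day 4 to day 20.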

Plasmodium berghei [2] = assay: Antimalarial activity against Plasmodium berghei infected in Swiss Webster mouse assessed as mouse survival rate at 200 mg/kg administered once daily via oral gavage for 4 consecutive days beginning 1 hr after infection measured on day 6 post infection relative to control; type: functional; method in brief: as §1
Plasmodium berghei [3] = assay: Antimalarial activity against Plasmodium berghei infected in Swiss Webster mouse assessed as mouse survival rate at 200 mg/kg administered once daily via oral gavage for 4 consecutive days beginning 1 hr after infection measured on day 7 post infection relative to control; type: functional; method in brief: as §1
Plasmodium berghei [4] = assay: Antimalarial activity against Plasmodium berghei infected in Swiss Webster mouse assessed as mouse survival rate at 11 mg/kg administered once daily via oral gavage for 4 consecutive days beginning 1 hr after infection measured on day 9 post infection relative to control; type: functional; method in brief: as §1
Plasmodium berghei [5] = assay: Antimalarial activity against Plasmodium berghei infected in Swiss Webster mouse assessed as mouse survival rate at 200 mg/kg administered once daily via oral gavage for 4 consecutive days beginning 1 hr after infection measured on day 10 post infection relative to control; type: functional; method in brief: as §1
Plasmodium berghei [6] = assay: Antimalarial activity against Plasmodium berghei infected in Swiss Webster mouse assessed as mouse survival rate at 200 mg/kg administered once daily via oral gavage for 4 consecutive days beginning 1 hr after infection measured on day 11 post infection relative to control; type: functional; method in brief: as §1
Plasmodium berghei [7] = assay: Antimalarial activity against Plasmodium berghei infected in Swiss Webster mouse assessed as mouse survival rate at 200 mg/kg administered once daily via oral gavage for 4 consecutive days beginning 1 hr after infection measured on day 12 post infection relative to control; type: functional; method in brief: as §1
Plasmodium berghei [8] = assay: Antimalarial activity against Plasmodium berghei infected in Swiss Webster mouse assessed as mouse survival rate at 200 mg/kg administered once daily via oral gavage for 4 consecutive days beginning 1 hr after infection measured on day 13 post infection relative to control; type: functional; method in brief: as §1
Plasmodium berghei [9] = assay: Antimalarial activity against Plasmodium berghei infected in Swiss Webster mouse assessed as mouse survival rate at 200 mg/kg administered once daily via oral gavage for 4 consecutive days beginning 1 hr after infection measured on day 14 post infection relative to control; type: functional; method in brief: as §1
Plasmodium berghei [10] = assay: Antimalarial activity against Plasmodium berghei infected in Swiss Webster mouse assessed as mouse survival rate at 200 mg/kg administered once daily via oral gavage for 4 consecutive days beginning 1 hr after infection measured on day 15 post infection relative to control; type: functional; method in brief: as §1
Plasmodium berghei [11] = assay: Antimalarial activity against Plasmodium berghei infected in Swiss Webster mouse assessed as mouse survival rate at 100 mg/kg administered once daily via oral gavage for 4 consecutive days beginning 1 hr after infection measured on day 15 post infection relative to control; type: functional
Method in brief: (§2)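 Mice given an intraperitoneal injection of P. berghei-infected erythrocytes taken from a previously infected animal. Oral dosing once daily for 4 consecutive days, starting 1 h after infection. Vehicle: polyethylene glycol 300/propylene glycol/water (weight ratio 55/25/20). Percent survival recorded daily from day 4 to day 20. Chloroquine 30 mg/kg and vehicle-only groups served as controls.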

Plasmodium berghei [12] = assay: Antimalarial activity against Plasmodium berghei infected in Swiss Webster mouse assessed as mouse survival rate at 100 mg/kg administered once daily via oral gavage for 4 consecutive days beginning 1 hr after infection measured from day 16 to day 19 post infection relative to control; type: functional; method in brief: as §2
Plasmodium berghei [13] = assay: Antimalarial activity against Plasmodium berghei infected in Swiss Webster mouse assessed as mouse survival rate at 200 mg/kg administered once daily via oral gavage for 4 consecutive days beginning 1 hr after infection measured on day 20 post infection relative to control; type: functional; method in brief: as §1
Plasmodium berghei [14] = assay: Antimalarial activity against Plasmodium berghei infected in Swiss Webster mouse assessed as mouse survival rate at 100 mg/kg administered once daily via oral gavage for 4 consecutive days beginning 1 hr after infection measured on day 20 post infection relative to control; type: functional; method in brief: as §2
[15] = Cmax in CD1 mouse plasma at 5 mg/kg, po via gavage by HPLC/MS analysis; type: ADME, organism-based; set-up: dose 5 mg/kg, route oral
Method in brief: (§3)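 Female CD-1 mice, male SD rats and beagle dogs received 5 mg/kg either iv or by oral gavage. Vehicle was PEG 300/propylene glycol/water (55/25/20, pH 6). Blood was sampled and drug measured by HPLC-MS/MS.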

[16] = Tmax in CD1 mouse plasma at 5 mg/kg, po via gavage by HPLC/MS analysis; type: ADME, organism-based
Method in brief: (§4)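 Female CD-1 mice, male SD rats or beagle dogs given 5 mg/kg by iv injection or oral gavage. Formulation was PEG300/propylene glycol/water 55/25/20, pH 6. Blood samples analysed by HPLC–MS/MS; parameters include AUC0-inf extrapolated to infinity and terminal half-life.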

[17] = Terminal half life in CD1 mouse at 5 mg/kg, po via gavage by HPLC/MS analysis; type: ADME, organism-based; settings: in vivo, read-out: beta t1/2 (converted); method in brief: as §4
[18] = Clearance in CD1 mouse at 5 mg/kg, iv by HPLC/MS analysis; type: ADME, organism-based; settings: in vivo; method in brief: as §3
[19] = Volume of distribution at steady state in CD1 mouse at 5 mg/kg, iv by HPLC/MS analysis; type: ADME, organism-based; settings: in vivo, read-out: Vdss; method in brief: as §4
[20] = AUC (0 to infinity) in CD1 mouse at 5 mg/kg, iv by HPLC/MS analysis; type: ADME, organism-based; set-up: dose 5 mg/kg, time infinity, route intravenous; settings: in vivo
[21] = Terminal half life in CD1 mouse at 5 mg/kg, iv by HPLC/MS analysis; type: ADME, organism-based; settings: in vivo, read-out: beta t1/2 (converted); method in brief: as §4
Plasmodium berghei [22] = assay: Antimalarial activity against Plasmodium berghei infected in Swiss Webster mouse assessed as mouse survival rate at 100 mg/kg administered once daily via oral gavage for 4 consecutive days beginning 1 hr after infection measured on day 16 post infection relative to control; type: functional; method in brief: as §2
Plasmodium berghei [23] = assay: Antimalarial activity against Plasmodium berghei infected in Swiss Webster mouse assessed as mouse survival rate at 100 mg/kg administered once daily via oral gavage for 4 consecutive days beginning 1 hr after infection measured on day 17 post infection relative to control; type: functional; method in brief: as §2
Plasmodium falciparum = assay: Antimalarial activity against Plasmodium falciparum 3D7 0087/N9 infected in NOD/SCID IL2R gamma null mouse assessed as compound concentration in whole blood require to reduce parasitemia in peripheral blood administered once daily via oral gavage for 4 consecutive days measured on day 7 post infection; type: functional
Plasmodium berghei [24] = assay: Antimalarial activity against Plasmodium berghei infected in Swiss Webster mouse assessed as mouse survival rate at 200 mg/kg administered once daily via oral gavage for 4 consecutive days beginning 1 hr after infection measured from day 16 to day 19 post infection relative to control; type: functional; method in brief: as §1
Plasmodium berghei [25] = assay: Antimalarial activity against Plasmodium berghei infected in Swiss Webster mouse assessed as mouse survival rate at 1.1 mg/kg administered once daily via oral gavage for 4 consecutive days beginning 1 hr after infection measured on day 5 post infection relative to control; type: functional; method in brief: as §2
Plasmodium berghei [26] = assay: Antimalarial activity against Plasmodium berghei infected in Swiss Webster mouse assessed as mouse survival rate at 1.1 mg/kg administered once daily via oral gavage for 4 consecutive days beginning 1 hr after infection measured on day 6 post infection relative to control; type: functional; method in brief: as §2
Plasmodium berghei [27] = assay: Antimalarial activity against Plasmodium berghei infected in Swiss Webster mouse assessed as mouse survival rate at 1.1 mg/kg administered once daily via oral gavage for 4 consecutive days beginning 1 hr after infection measured on day 7 post infection relative to control; type: functional; method in brief: as §2

Compound	survival at 200 mg/kg (Plasmodium berghei [1]) [%]	survival at 200 mg/kg (Plasmodium berghei [2]) [%]	survival at 200 mg/kg (Plasmodium berghei [3]) [%]	survival at 11 mg/kg (Plasmodium berghei [4]) [%]	survival at 200 mg/kg (Plasmodium berghei [5]) [%]	survival at 200 mg/kg (Plasmodium berghei [6]) [%]	survival at 200 mg/kg (Plasmodium berghei [7]) [%]	survival at 200 mg/kg (Plasmodium berghei [8]) [%]	survival at 200 mg/kg (Plasmodium berghei [9]) [%]	survival at 200 mg/kg (Plasmodium berghei [10]) [%]	survival at 100 mg/kg (Plasmodium berghei [11]) [%]	survival at 200 mg/kg (Plasmodium berghei [13]) [%]	survival at 100 mg/kg (Plasmodium berghei [14]) [%]	Cmax [15] [ng/mL]	Tmax [16] [h]	half-life [17] [h]	clearance [18] [mL/min/kg]	Vd [19] [L/kg]	AUC(0-inf) [20] [ng·h/mL]	half-life [21] [h]	also measured
CCCC1(O)CN(C(=O)c2cnc(Oc3ccc4c(c3C)B(O)OC4)cn2)C1	100	100	100	0	100	100	100	100	100	100	80	0	0								survival at 100 mg/kg (Plasmodium berghei [12]): 20%
Cc1c(Oc2cnc(C(=O)NCCO)cn2)ccc2c1B(O)OC2	100	100	100		0									4300	1	3	2.65	0.636	31400	3	
Cc1c(Oc2cnc(C(=O)N3CC(C)(O)C3)cn2)ccc2c1B(O)OC2				0							60			3900	0.5	6.8	4.07	0.888	20500	7.1	survival at 100 mg/kg (Plasmodium berghei [22]): 60%; survival at 100 mg/kg (Plasmodium berghei [23]): 0%; AUCED90 (Plasmodium falciparum): 1.4 µg.hr/ml/day
Cc1c(Oc2cnc(C(=O)N[C@@H](CO)CC(F)(F)F)cn2)ccc2c1B(O)OC2														2100	1	3	3.97	0.741	21000	3	
CCC1(O)CN(C(=O)c2cnc(Oc3ccc4c(c3C)B(O)OC4)cn2)C1	100	100	100		100	100	100	100	100	100		80									survival at 200 mg/kg (Plasmodium berghei [24]): 80%; AUCED90 (Plasmodium falciparum): 1.6 µg.hr/ml/day
Cc1c(Oc2cnc(C(=O)NC(C)CO)cn2)ccc2c1B(O)OC2 (configuration not stated)														3800	1	2.7	2.13	0.603	39000	3.1	
Cc1c(Oc2cnc(C(=O)N3CC(O)(C(F)(F)F)C3)cn2)ccc2c1B(O)OC2											100		100								survival at 1.1 mg/kg (Plasmodium berghei [25]): 100%; survival at 1.1 mg/kg (Plasmodium berghei [26]): 100%; survival at 1.1 mg/kg (Plasmodium berghei [27]): 0%; survival at 100 mg/kg (Plasmodium berghei [12]): 100%
Cc1c(Oc2cnc(C(=O)N3CC(O)(C(C)C)C3)cn2)ccc2c1B(O)OC2	100	100	100	60	100	100	100	100	100	100	100	100	80								survival at 1.1 mg/kg (Plasmodium berghei [25]): 100%; survival at 1.1 mg/kg (Plasmodium berghei [26]): 100%; survival at 1.1 mg/kg (Plasmodium berghei [27]): 0%; survival at 200 mg/kg (Plasmodium berghei [24]): 100%; survival at 100 mg/kg (Plasmodium berghei [22]): 100%; survival at 100 mg/kg (Plasmodium berghei [23]): 100%
CCC[C@H](CO)NC(=O)c1cnc(Oc2ccc3c(c2C)B(O)OC3)cn1	100	100	100		100	100	100	100	100	100		100		4000	0.5	4.5	4.05	0.874	20500	4.2	survival at 200 mg/kg (Plasmodium berghei [24]): 100%; AUCED90 (Plasmodium falciparum): 7.45 µg.hr/ml/day
